Test results as given in the array DNA melting data of Ke et al. (doi:10.1101/2024.01.08.574731).

How the values were obtained:
[1] = melting temperature; fluorescence melt of hairpins on a sequencing array, two-state fit, raised by 9.35 °C to match UV melts; conditions: sodium 0.088 M
In short: (§1)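 Melting temperature and folding enthalpy were derived from bootstrapped two-state fits. The fitted temperatures were raised by 9.35 °C to agree with UV melts, and four replicates were combined by inverse variance. The underlying data were Cy3 fluorescence images of library hairpins, with annealed Cy3 and quencher oligos, on a sequenced MiSeq flow cell in 50 mM Na-HEPES pH 8.0, 25 mM NaCl, taken in 2.5 °C steps up to 60 °C, normalised to pre-quench Cy3 and to control constructs.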

[2] = folding enthalpy; higher = less favourable; fluorescence melt of hairpins on a sequencing array, two-state fit; conditions: sodium 0.088 M
In short: as §1

| Sequence | Tm [1] | folding enthalpy [2] |
| --- | --- | --- |
| GCACCCCGAAAGGGCTGC (((.(((....))).))) | 50 °C | -24.9 kcal/mol |
| GAGGGGGGAAACTCCCTC (((((.(....).))))) | 53.2 °C | -34.3 kcal/mol |
| GCTGGCGCGAAAGCGAGC (((..(((....)))))) | 55.6 °C | -9.37 kcal/mol |
| GCTGCACGAAAGTGAGC (((.(((....)))))) | 51.3 °C | -18.8 kcal/mol |
| CGATCGGAAACGACTCG ((((((....))).))) | 40.7 °C | -31 kcal/mol |
| GCTCTGGGAAACTAGAGC (((((.(....).))))) | 49.7 °C | -51 kcal/mol |
| GTGGTGGGAAACCACTAC ((.((((....)))).)) | 56.1 °C | -22.5 kcal/mol |
| GTGCGGCCGAAAGGCCAC (((..(((....)))))) | 64.1 °C | -10.1 kcal/mol |
| GATCTTCCTAAGATC ((((((...)))))) | 45.7 °C | -31.6 kcal/mol |
| GCGCTGCGAAAGCATAGC ((..(((....)))..)) | 52.7 °C | -22.7 kcal/mol |
| GATCGTCTGTACGATC ((((((....)))))) | 55.7 °C | -38.3 kcal/mol |
| GATCCCTTTGGGGATC ((((((....)))))) | 62.8 °C | -46 kcal/mol |
| GCTGAGCGAAAGCTCCGC ((.((((....)))).)) | 57.7 °C | -19.7 kcal/mol |
| GATCTTAACCAAGATC ((((((....)))))) | 42.9 °C | -33.7 kcal/mol |
| GGGCGTCGAAAGACTCCC (((.(((....))).))) | 53.9 °C | -38.3 kcal/mol |
| GTTAGGCGAAAGCCAAAC (((.(((....))).))) | 50.3 °C | -15.9 kcal/mol |
| GTTCCTGGAAACAGGAGC (.(((((....))))).) | 48.3 °C | -23.4 kcal/mol |
| GCACTCGAAAGAGCTTGC ((((((....)))..))) | 36.6 °C | -19.1 kcal/mol |
| GGAAAGGGAAACCTTCCC ((.((((....)))).)) | 33.3 °C | -19.3 kcal/mol |
| GGCTTGGGAAACTAAGCC (((((.(....).))))) | 52.2 °C | -45.5 kcal/mol |
| GCTAAGCGAAAGCCAAGC (((..((....))..))) | 38 °C | -20.3 kcal/mol |
| GCGCGATCGAAAGATCGC (((..(((....)))))) | 60.6 °C | -6.32 kcal/mol |
| GATCGGGACTCCGATC ((((((....)))))) | 61 °C | -39.7 kcal/mol |

| Sequence | Tm [1] | folding enthalpy [2] |
| --- | --- | --- |
| GATCGACAAGTCGATC ((((((....)))))) | 58.9 °C | -44.7 kcal/mol |
| GCTAGGCGAAAGCGCAGC (((..((....))..))) | 39.6 °C | -15.8 kcal/mol |
| GTGGTTGAAAAACCAC ((((((....)))))) | 59.7 °C | -37.8 kcal/mol |
| GGTTGTGCGAAAGCAACC (((..(((....)))))) | 42.8 °C | -19.1 kcal/mol |
| GCCGGGGGAAACCCTGGC (((.(((....))).))) | 65.4 °C | -40.9 kcal/mol |
| GGCTGCGAAAGCAGTGCC ((((((....)))..))) | 51.7 °C | -12.1 kcal/mol |
| GGCAGAGAAATCTGCC ((((((....)))))) | 63.5 °C | -32.8 kcal/mol |
| GGGCGAGGAAACTTGCCC ((((.((....)).)))) | 59.1 °C | -45.6 kcal/mol |
| GTCCGCGAAAGCGCGAC ((((((....))).))) | 56.9 °C | -20.7 kcal/mol |
| GGCGCACGAAAGTGGCC (((.(((....)))))) | 59.9 °C | -18.3 kcal/mol |
| GGTGGCGAAAGCCCTACC ((((((....)))..))) | 36.1 °C | -13.2 kcal/mol |
| GATCCGCAACGGATC ((((((...)))))) | 55.8 °C | -33 kcal/mol |
| GGGTACGAAAGTAGCCCC ((((((....)))..))) | 55 °C | -14.5 kcal/mol |
| GTCTAGGGAAACCTAGGC (.(((((....))))).) | 46.2 °C | -24.7 kcal/mol |
| GATCTTTTCAAGATC ((((((...)))))) | 47.7 °C | -36.3 kcal/mol |
| GTATCGGGAAACCAATAC ((((.((....)).)))) | 30.3 °C | -24.6 kcal/mol |
| GGAAGCCGAAAGGCCTCC (((.(((....))).))) | 48.4 °C | -20.2 kcal/mol |
| GATCGTGGGACGATC ((((((...)))))) | 53.8 °C | -30 kcal/mol |
| GCTCGGGGAAACCCGGGC ((.((((....)))).)) | 59.2 °C | -34.6 kcal/mol |
| GATCTCCGAAAGGACATC (((.(((....))).))) | 30.4 °C | -17 kcal/mol |
| GTATCCGAAAGGATGTAC ((((((....)))..))) | 36.7 °C | -11.5 kcal/mol |
| GCTGATGGAAACATTAGC (((.(((....))).))) | 46.5 °C | -37.4 kcal/mol |
| GGGAGCGAAAGCTAACCC ((((((....)))..))) | 45 °C | -16.1 kcal/mol |

| Sequence | Tm [1] | folding enthalpy [2] |
| --- | --- | --- |
| GGCCAAGGAAACTTGGTC (.(((((....))))).) | 53.3 °C | -35.1 kcal/mol |
| GTCTCTCGAAAGAGGGAC (((.(((....))).))) | 55.5 °C | -36.1 kcal/mol |
| GTCGGCGAAAGCCATGAC ((((((....)))..))) | 42.4 °C | -13.9 kcal/mol |
| GGGTCCGAAAGGAAACCC ((((((....)))..))) | 50.2 °C | -22.8 kcal/mol |
| GACCGCACGAAAGTGGTC (((..(((....)))))) | 47 °C | -21.1 kcal/mol |
| GACCGCGAAAGCGACGTC ((((((....)))..))) | 45.8 °C | -13.2 kcal/mol |
| GATCTATAACTAGATC ((((((....)))))) | 36.7 °C | -34.2 kcal/mol |
| GCGCCACGAAAGTGACGC (((.(((....))).))) | 66 °C | -38.4 kcal/mol |
| GGCTATGAAAATAGCC ((((((....)))))) | 59.1 °C | -45.7 kcal/mol |
| GCGGCGGACCGC ((((....)))) | 54.9 °C | -22.6 kcal/mol |
| GACACCGGAAACAGTGTC (((((.(....).))))) | 44.3 °C | -28.8 kcal/mol |
| GCGCCCACGAAAGTGCGC (((..(((....)))))) | 56 °C | -35.2 kcal/mol |
| GTCGCCGAAAGGCGGAC ((((((....))).))) | 58 °C | -11.2 kcal/mol |
| GATCGAGTCCTCGATC ((((((....)))))) | 56.2 °C | -45.8 kcal/mol |
| GTTGCCGAAAGGCCAAC ((((((....))).))) | 47.3 °C | -14.4 kcal/mol |
| GCCTCCGGAAACGGAGAC (.(((((....))))).) | 47 °C | -15.8 kcal/mol |
| GTAAGCCGAAAGGCTAC (((.(((....)))))) | 47.3 °C | -11.5 kcal/mol |
| GATCCACGTTTGGATC ((((((....)))))) | 50.5 °C | -34.6 kcal/mol |
| GGGGTTCGAAAGAAGCCC (((.(((....))).))) | 66.3 °C | -41.5 kcal/mol |
| GATCCCTCATGGGATC ((((((....)))))) | 62.6 °C | -37 kcal/mol |
| GCTGGCGAAAGCCCAGC ((((((....))).))) | 65.7 °C | -23.1 kcal/mol |
| GCACGAGCGAAAGCTTGC (((..(((....)))))) | 41 °C | -11.3 kcal/mol |
| GTGCCGGGAAACCGGTGC (..((((....))))..) | 52.7 °C | -19.4 kcal/mol |

| Sequence | Tm [1] | folding enthalpy [2] |
| --- | --- | --- |
| GCGGCAGCCGC ((((...)))) | 61.7 °C | -10.9 kcal/mol |
| GAACCCGAAAGGGTGTTC ((((((....)))..))) | 47.8 °C | -11.6 kcal/mol |
| GACCAGGGAAACCTGACC (..((((....))))..) | 30.1 °C | -10 kcal/mol |
| GGGTATGGAAACGTATCC ((.((.(....).)).)) | 30.5 °C | -19.8 kcal/mol |
| GAAGCCGAAAGGCGATTC ((((((....)))..))) | 58 °C | -14.9 kcal/mol |
| GCTTCGCGAAAGCTAGGC ((.(.((....)).).)) | 35.2 °C | -17.3 kcal/mol |
| GCGACAGGAAACTGCCGC (((.(((....))).))) | 55.9 °C | -46.4 kcal/mol |
| GCGCTGCGAAAGCGGAGC ((.(.((....)).).)) | 63.3 °C | -21.4 kcal/mol |
| GGGAAGCGAAAGCTGCCC (((.(((....))).))) | 65.2 °C | -23.2 kcal/mol |
| GCTTGGGCGAAAGCCAGC (((..(((....)))))) | 48.6 °C | -12.9 kcal/mol |
| CGTGCCGGAAACGGACG (((.(((....)))))) | 48.7 °C | -22 kcal/mol |
| GATCCGCGGTCGGATC ((((((....)))))) | 57.2 °C | -42.7 kcal/mol |
| GAGTCGGGAAACCAACTC ((((.((....)).)))) | 38.9 °C | -30.7 kcal/mol |
| GCGTCCCAACGC ((((....)))) | 55.1 °C | -23.5 kcal/mol |
| GCGTACGGAAACGTATGC ((.((((....)))).)) | 55.9 °C | -40.1 kcal/mol |
| GAACAGCGAAAGCTTTC (((.(((....)))))) | 33.6 °C | -12.4 kcal/mol |
| GCCGTAGGAAACTACAGC ((.((((....)))).)) | 39.6 °C | -11.7 kcal/mol |
| GCCATCCGAAAGGAGGGC (((.(((....))).))) | 67.2 °C | -44 kcal/mol |
| GGTCGCCCGAAAGGGACC (((..(((....)))))) | 45.1 °C | -15.8 kcal/mol |
| GCGTAAGCACGC ((((....)))) | 59.6 °C | -9.59 kcal/mol |
| GATCCCTTTCGGGATC ((((((....)))))) | 60.1 °C | -48.2 kcal/mol |
| GAGGCCGGAAACAGCCCC (.(((.(....).))).) | 27.2 °C | -10.6 kcal/mol |
| GATCACTGCTGTGATC ((((((....)))))) | 57.1 °C | -38.2 kcal/mol |
